Measured values from ChEMBL document CHEMBL1772938, “Optimization of 3-(phenylthio)quinolinium compounds against opportunistic fungal pathogens” (Eur J Med Chem, 2011).
Values after ≈ are worked out from the molar mass of the structure shown.

Legend:
[1] = Cytotoxicity against african green monkey Vero cells after 48 hrs by neutral red assay; assay type: cell-based; conditions: chlorocebus sabaeus, read-out: TC50
Summary of the method: (§1)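 VERO kidney cells were seeded at 25,000 cells/well and incubated 24 h. Samples were added up to 10 μg/mL and incubated a further 48 h. Viable cells were counted by neutral red uptake. IC50 came from growth-inhibition dose curves. Doxorubicin was the positive control and DMSO the vehicle control.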

[2] = tested on: Pichia kudriavzevii; test: Antimicrobial activity against Candida krusei ATCC 6258 by alamar blue assay; assay type: functional, organism-based
[3] = tested on: Candida albicans; test: Antimicrobial activity against Candida albicans ATCC 90028 by alamar blue assay; assay type: functional, organism-based
[4] = tested on: Pichia kudriavzevii; test: Antimicrobial activity against Candida krusei ATCC 6258 by CLSI method; assay type: functional
Summary of the method: (§2)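 Modified CLSI microdilution. DMSO samples were serially diluted in saline and tested in duplicate against inoculum adjusted by the 0.5 McFarland standard. The final test range started at 20 μg/mL. Plates were read before and after incubation. IC50 came from % growth versus concentration; MIC was the lowest concentration without visible growth. Growth, solvent, blank and amphotericin B controls were on each plate.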

[5] = tested on: Aspergillus fumigatus; test: Antimicrobial activity against Aspergillus fumigatus ATCC 90906 by alamar blue assay; assay type: functional, organism-based
Summary of the method: (§3)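 Modified CLSI broth microdilution. DMSO stocks were serially diluted in saline and run in duplicate. Inoculum was set by the 0.5 McFarland standard in YM broth for MIC, or in RPMI-1640 + 5% Alamar Blue for IC50. The top final concentration was 20 μg/mL. Fluorescence (544ex/590em) was read before and after incubation. IC50 was taken from % growth versus concentration; MIC was read visually as no blue-to-pink change.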

[6] = tested on: Cryptococcus neoformans; test: Antimicrobial activity against Cryptococcus neoformans ATCC 90113 by alamar blue assay; assay type: functional, organism-based
[7] = tested on: Nakaseomyces glabratus; test: Antimicrobial activity against Candida glabrata ATCC 90030 by CLSI method; assay type: functional; summary of the method: as §2
[8] = tested on: Candida albicans; test: Antimicrobial activity against Candida albicans ATCC 90028 by CLSI method; assay type: functional
Summary of the method: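 C. albicans inoculum was made to the 0.5 McFarland standard in Sabouraud dextrose broth or RPMI 1640. Samples came from DMSO stocks serially diluted in saline, in duplicate, starting at a final 20 μg/mL. Plates were read at OD 630 nm before and after incubation. IC50 came from the % growth versus concentration plot; MIC was the lowest concentration with no visible growth. Included: growth, solvent and blank controls, plus amphotericin B.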

[9] = tested on: Aspergillus fumigatus; test: Antimicrobial activity against Aspergillus fumigatus ATCC 90906 by CLSI method; assay type: functional; summary of the method: as §3
[10] = tested on: Nakaseomyces glabratus; test: Antimicrobial activity against Candida glabrata ATCC 90030 by alamar blue assay; assay type: functional, organism-based
[11] = tested on: Cryptococcus neoformans; test: Antimicrobial activity against Cryptococcus neoformans ATCC 90113 by CLSI method; assay type: functional
Summary of the method: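 C. neoformans in Sabouraud dextrose broth, inoculum per the 0.5 McFarland standard. Saline serial dilutions of DMSO samples were tested in duplicate, with a final top concentration of 20 μg/mL. OD 630 nm was read before and after incubation. IC50 was derived from % growth versus concentration. MIC was judged visually as the lowest concentration with no detectable growth. Amphotericin B served as the drug control.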

[12] = Selectivity index, ratio of TC50 for african green monkey Vero cells to IC50 for Cryptococcus neoformans ATCC 90113; assay type: toxicity, cell-based; conditions: read-out: Selectivity Index
[13] = tested on: Vero; test: Cytotoxicity against african green monkey Vero cells at 10 ug/ml after 48 hrs by neutral red assay; assay type: cell-based; conditions: chlorocebus sabaeus; summary of the method: as §1

Row | SMILES | CC50 at 48 h [1] [µg/mL] | IC50 [2] [µg/mL] | IC50 [3] [µg/mL] | MFC [4] [µg/mL] | MIC [4] [µg/mL] | IC50 [5] [µg/mL] | IC50 [6] [µg/mL] | MFC [7] [µg/mL] | MIC [7] [µg/mL] | MFC [8] [µg/mL] | MIC [8] [µg/mL] | MFC [9] [µg/mL] | MIC [9] [µg/mL] | IC50 [10] [µg/mL] | MFC [11] [µg/mL] | MIC [11] [µg/mL] | selectivity ratio [12] | Activity [13]
1 | Cc1cccc(Sc2cc3ccccc3[n+](CCCCCC3CCCCC3)c2)c1.[I-] | 3.7 | 0.4 | 1.4 | 1.3 | 0.6 | 3.5 | 0.2 | 10 | 10 | 5 | 2.5 | 5 | 5 | 5.5 | 0.4 | 0.3 | 19 | 
2 | [I-].c1ccc(Sc2cc3ccccc3[n+](CCCCCC3CCCCC3)c2)cc1 | 4.6 |  |  | 2.5 | 1.3 |  |  | 20 | 20 | 10 | 5 | > 20 | 10 | 15 | 2.5 | 1.3 | 9.2 | 
3 | Brc1ccc(Sc2cc3ccccc3[n+](CCCCCc3ccccc3)c2)cc1.[I-] |  |  | 8.5 |  |  | 3.5 | 2 |  |  | > 20 | 20 | > 20 | 10 |  | 10 | 10 |  | Non-toxic
4 | Brc1ccccc1Sc1cc2ccccc2[n+](CCCCCc2ccccc2)c1.[I-] | 10 |  | 10 |  |  | 1 | 3 |  |  | > 20 | 20 | > 20 | 2.5 |  | 20 | 5 |  | 
5 | Cc1cccc(Sc2cc3ccccc3[n+](CCCCCc3ccccc3)c2)c1.[I-] | 8.8 |  | > 20 |  |  | 20 | 1.4 |  |  | > 20 | > 20 | > 20 | > 20 |  | 20 | 2.5 |  | 
6 | Cc1ccc(Sc2cc3ccccc3[n+](CCCCCC3CCCCC3)c2)cc1.[I-] | 2.8 | 0.5 | 1.3 | 1.3 | 0.6 | 2.7 | 0.2 | 10 | 10 | 5 | 2.5 | 5 | 5 | 5.5 | 1.3 | 0.3 | 14 | 
7 | COc1cccc(Sc2cc3ccccc3[n+](CCCCCC3CCCCC3)c2)c1.[I-] | 4.5 | 0.6 | 2.7 | 1.3 | 1.3 | 5.5 | 0.4 | > 20 | 20 | 10 | 5 | 20 | 10 | 16 | 2.5 | 0.6 | 11 | 
8 | N#Cc1ccccc1Sc1cc2ccccc2[n+](CCCCCC2CCCCC2)c1.[I-] | 10 | 0.7 | 3.3 | 5 | 2.5 | 5 | 1.1 | 20 | 20 | 10 | 10 | 20 | 19 | 12 | 10 | 1.3 | 9.1 | 
9 | COc1cccc(Sc2cc3ccccc3[n+](CCCCCc3ccccc3)c2)c1.[I-] | > 10 |  | > 20 |  |  | 3.5 | 10 |  |  | > 20 | > 20 | > 20 | 5 |  | > 20 | 20 |  | 
10 | Cc1ccc(Sc2cc3ccccc3[n+](CCCCCc3ccccc3)c2)cc1.[I-] | 4.2 |  | > 20 |  |  | 16 | 1.2 |  |  | > 20 | > 20 | > 20 | > 20 |  | 5 | 2.5 |  | 
11 | Oc1ccccc1Sc1cc2ccccc2[n+](CCCCCC2CCCCC2)c1.[I-] | 9.3 | 4.4 | 4.7 | 10 | 10 | 3.9 | 1 | > 20 | 20 | 20 | 10 | > 20 | 10 | 12 | 1.3 | 1.3 | 9.3 | 
12 | Brc1cccc(Sc2cc3ccccc3[n+](CCCCCc3ccccc3)c2)c1.[I-] | > 10 |  | 10 |  |  | 2.5 | 2 |  |  | > 20 | 20 | > 20 | 10 |  | 10 | 5 |  | 
13 | Fc1cccc(Sc2cc3ccccc3[n+](CCCCCC3CCCCC3)c2)c1.[I-] | 6.6 | 0.3 | 2.7 | 1.3 | 0.6 | 5.3 | 0.5 | 20 | 20 | 10 | 5 | 20 | 10 | 12 | 2.5 | 0.6 | 13 | 
14 | COc1ccccc1Sc1cc2ccccc2[n+](CCCCCc2ccccc2)c1.[I-] | 4.3 |  | > 20 |  |  | 8 | 15 |  |  | > 20 | > 20 | > 20 | > 20 |  | > 20 | > 20 |  | 
15 | [I-].c1ccc(CCCCC[n+]2cc(Sc3ccccc3)cc3ccccc32)cc1 |  |  |  |  |  |  |  |  |  | > 20 | 10 | > 20 | 1.3 |  | > 20 | 5 |  | 
16 | C[C@@H]1[C@H](O)[C@@H](C)/C=C/C=C/C=C/C=C/C=C/C=C/C=C/[C@H](O[C@@H]2O[C@H](C)[C@@H](O)[C@H](N)[C@@H]2O)C[C@@H]2O[C@](O)(C[C@@H](O)C[C@@H](O)[C@H](O)CC[C@@H](O)C[C@@H](O)CC(=O)O[C@H]1C)C[C@H](O)[C@H]2C(=O)O [AMPHOTERICIN B] | 6.5 (≈ 7.03 µM) | 0.9 (≈ 0.974 µM) |  | 2.5 (≈ 2.71 µM) | 2.5 (≈ 2.71 µM) |  |  | 2.5 (≈ 2.71 µM) | 1.3 (≈ 1.41 µM) | 1.3 (≈ 1.41 µM) | 1.3 (≈ 1.41 µM) | 5 (≈ 5.41 µM) | 1.3 (≈ 1.41 µM) | 0.6 (≈ 0.649 µM) | 5 (≈ 5.41 µM) | 1.3 (≈ 1.41 µM) | 14 | 
17 | FC(F)(F)c1ccc(Sc2cc3ccccc3[n+](CCCCCc3ccccc3)c2)cc1.[I-] | 10 |  | 11 |  |  | 15 | 2.7 |  |  | > 20 | 20 | > 20 | > 20 |  | 10 | 5 |  | 
18 | COc1ccc(Sc2cc3ccccc3[n+](CCCCCc3ccccc3)c2)cc1.[I-] | 10 |  | > 20 |  |  | 4.5 | 15 |  |  | > 20 | > 20 | > 20 | 20 |  | < 20 | 20 |  | 
19 | Cc1ccccc1Sc1cc2ccccc2[n+](CCCCCC2CCCCC2)c1.[I-] | 4 | 0.6 | 1.7 | 1.3 | 1.3 | 4.8 | 0.3 | 20 | 20 | 10 | 5 | > 20 | 10 | 13 | 1.3 | 0.6 | 13 | 
20 | Brc1ccccc1Sc1cc2ccccc2[n+](CCCCCC2CCCCC2)c1.[I-] | 9.7 | 0.3 | 1.4 | 1.3 | 0.6 | 2 | 0.3 | 10 | 5 | 2.5 | 2.5 | 20 | 2.5 | 3.2 | 1.3 | 0.6 | 32 | 
